Test results from ChEMBL document CHEMBL4270599, “Synthesis of a 3'-C-ethynyl-β-d-ribofuranose purine nucleoside library: Discovery of C7-deazapurine analogs as potent antiproliferative nucleosides” (Eur J Med Chem, 2018).

How the values were obtained:
[1] = tested on: OVCAR-4; experiment: Growth inhibition of human OVCAR4 cells assessed as cell growth at 10^-7 M incubated for 48 hrs by sulforhodamine B assay relative to control; format: functional; settings: OVCAR-4, 48 h, read-out: Activity
[2] = tested on: COLO 205; experiment: Growth inhibition of human COLO205 cells assessed as cell growth at 10^-8 M incubated for 48 hrs by sulforhodamine B assay relative to control; format: functional; settings: COLO 205, 48 h, read-out: Activity
[3] = tested on: SK-OV-3; experiment: Growth inhibition of human SKOV3 cells assessed as cell growth at 10^-7 M incubated for 48 hrs by sulforhodamine B assay relative to control; format: functional; settings: SK-OV-3, 48 h, read-out: Activity
[4] = tested on: OVCAR-5; experiment: Growth inhibition of human OVCAR5 cells assessed as cell growth at 10^-7 M incubated for 48 hrs by sulforhodamine B assay relative to control; format: functional; settings: OVCAR-5, 48 h, read-out: Activity
[5] = tested on: HCT-116; experiment: Growth inhibition of human HCT116 cells assessed as cell growth at 10^-7 M incubated for 48 hrs by sulforhodamine B assay relative to control; format: functional; settings: HCT-116, 48 h, read-out: Activity
[6] = tested on: U-251; experiment: Growth inhibition of human U251 cells assessed as cell growth at 10^-7 M incubated for 48 hrs by sulforhodamine B assay relative to control; format: functional; settings: U-251, 48 h, read-out: Activity
[7] = tested on: HOP-92; experiment: Growth inhibition of human HOP92 cells assessed as cell growth at 10^-6 M incubated for 48 hrs by sulforhodamine B assay relative to control; format: functional; settings: HOP-92, 48 h, read-out: Activity
[8] = tested on: 786-0; experiment: Growth inhibition of human 786-0 cells assessed as cell growth at 10^-8 M incubated for 48 hrs by sulforhodamine B assay relative to control; format: functional; settings: 786-0, 48 h, read-out: Activity
[9] = tested on: NCI-H23; experiment: Cytotoxicity against human NCI-H23 cells after 48 hrs by SRB assay; format: functional; settings: NCI-H23, 48 h; for CC50: read-out: LC50 (the source's name)
[10] = tested on: DU-145; experiment: Growth inhibition of human DU145 cells assessed as cell growth at 10^-5 M incubated for 48 hrs by sulforhodamine B assay relative to control; format: functional; settings: DU-145, 48 h, read-out: Activity
[11] = tested on: HT-29; experiment: Growth inhibition of human HT-29 cells assessed as cell growth at 10^-7 M incubated for 48 hrs by sulforhodamine B assay relative to control; format: functional; settings: HT-29, 48 h, read-out: Activity
[12] = tested on: HCT-15; experiment: Growth inhibition of human HCT15 cells assessed as cell growth at 10^-8 M incubated for 48 hrs by sulforhodamine B assay relative to control; format: functional; settings: HCT-15, 48 h, read-out: Activity
[13] = tested on: OVCAR-3; experiment: Growth inhibition of human OVCAR3 cells assessed as cell growth at 10^-8 M incubated for 48 hrs by sulforhodamine B assay relative to control; format: functional; settings: OVCAR-3, 48 h, read-out: Activity
[14] = tested on: UACC-257; experiment: Growth inhibition of human UACC257 cells assessed as cell growth at 10^-8 M incubated for 48 hrs by sulforhodamine B assay relative to control; format: functional; settings: UACC-257, 48 h, read-out: Activity
[15] = tested on: MCF7; experiment: Growth inhibition of human MCF7 cells assessed as cell growth at 10^-8 M incubated for 48 hrs by sulforhodamine B assay relative to control; format: functional; settings: MCF7, 48 h, read-out: Activity
[16] = tested on: SR; experiment: Growth inhibition of human SR cells assessed as cell growth at 10^-4 M incubated for 48 hrs by sulforhodamine B assay relative to control; format: functional; settings: read-out: Activity
[17] = tested on: SK-MEL-5; experiment: Cytotoxicity against human SK-MEL-5 cells after 48 hrs by SRB assay; format: functional; settings: SK-MEL-5, 48 h
[18] = tested on: BT-549; experiment: Growth inhibition of human BT549 cells assessed as cell growth at 10^-7 M incubated for 48 hrs by sulforhodamine B assay relative to control; format: functional; settings: BT-549, 48 h, read-out: Activity
[19] = tested on: KM12; experiment: Growth inhibition of human KM12 cells assessed as cell growth at 10^-7 M incubated for 48 hrs by sulforhodamine B assay relative to control; format: functional; settings: KM12, 48 h, read-out: Activity
[20] = tested on: HOP-62; experiment: Growth inhibition of human HOP62 cells assessed as cell growth at 10^-7 M incubated for 48 hrs by sulforhodamine B assay relative to control; format: functional; settings: HOP-62, 48 h, read-out: Activity
[21] = tested on: NCI-H460; experiment: Growth inhibition of human NCI-H460 cells assessed as cell growth at 10^-8 M incubated for 48 hrs by sulforhodamine B assay relative to control; format: functional; settings: NCI-H460, 48 h, read-out: Activity
[22] = tested on: K562; experiment: Growth inhibition of human K562 cells assessed as cell growth at 10^-7 M incubated for 48 hrs by sulforhodamine B assay relative to control; format: functional; settings: K562, 48 h, read-out: Activity
[23] = tested on: ACHN; experiment: Growth inhibition of human ACHN cells assessed as cell growth at 10^-8 M incubated for 48 hrs by sulforhodamine B assay relative to control; format: functional; settings: read-out: Activity
[24] = tested on: SK-MEL-28; experiment: Growth inhibition of human SK-MEL-28 cells assessed as cell growth at 10^-8 M incubated for 48 hrs by sulforhodamine B assay relative to control; format: functional; settings: SK-MEL-28, 48 h, read-out: Activity
[25] = tested on: HT-29; experiment: Cytotoxicity against human HT-29 cells after 48 hrs by SRB assay; format: functional; settings: HT-29, 48 h
[26] = tested on: IGROV-1; experiment: Cytotoxicity against human IGROV1 cells after 48 hrs by SRB assay; format: functional; settings: IGROV-1, 48 h; for CC50: read-out: LC50 (the source's name)
[27] = tested on: SK-OV-3; experiment: Growth inhibition of human SKOV3 cells assessed as cell growth at 10^-4 M incubated for 48 hrs by sulforhodamine B assay relative to control; format: functional; settings: SK-OV-3, 48 h, read-out: Activity
[28] = tested on: SN12C; experiment: Cytotoxicity against human SN12C cells after 48 hrs by SRB assay; format: functional; settings: for CC50: read-out: pLC50 (the source's name) (converted)
[29] = tested on: UACC-257; experiment: Cytotoxicity against human UACC257 cells after 48 hrs by SRB assay; format: functional; settings: UACC-257, 48 h
[30] = tested on: SW-620; experiment: Growth inhibition of human SW620 cells assessed as cell growth at 10^-6 M incubated for 48 hrs by sulforhodamine B assay relative to control; format: functional; settings: SW-620, 48 h, read-out: Activity
[31] = Antiproliferative activity against HMVEC-d cells after 4 days by Coulter counter method; format: cell-based; settings: Homo sapiens, 96 h
Procedure, shortened: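 Primary HUVEC, primary HMVEC-d and the HMEC-1 line seeded at 20,000 cells/well in gelatin-coated plates in EC growth medium (EGM2). After overnight incubation, 5-fold compound dilutions added. Cells proliferated four days with compound, then trypsinized and counted by Coulter counter to derive IC₅₀.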

[32] = read-out: pLC50 (the source's name) (converted)
[33] = read-out: LC50 (the source's name)

`C#C[C@@]1(O)[C@@H](CO)O[C@@H](n2ccc3c(N)ncnc32)[C@@H]1O` showed a growth at 0.1 µM [1] of 97%, a growth at 0.01 µM [2] of 95% and a growth at 0.1 µM [3] of 92%. The growth at 0.1 µM [4] was 106%, the growth at 0.1 µM [5] was 92% and the growth at 0.1 µM [6] was 107%. For the same molecule, the growth at 1 µM [7] was 86%, the growth at 0.01 µM [8] was 91% and the CC50 [9] was > 100 µM. The TGI ([9]; read-out: TGI) was 4.32 µM, the GI50 ([9]; read-out: pGI50 (converted)) was 1.17 µM and the TGI ([9]; read-out: pTGI (converted)) was 4.37 µM. For the same molecule, the growth at 10 µM [10] was -8%, the growth at 0.1 µM [11] was 95% and the growth at 0.01 µM [12] was 92%. For the same molecule, the growth at 0.01 µM [13] was 105%, the growth at 0.01 µM [14] was 100% and the growth at 0.01 µM [15] was 83%. It also gave a growth at 100 µM [16] of 11%, a TGI ([17]; read-out: TGI) of 2.96 µM and a GI50 ([17]; read-out: pGI50 (converted)) of 1.55 µM. For the same molecule, the CC50 [17, 32] was 5.62 µM, the TGI ([17]; read-out: pTGI (converted)) was 2.95 µM and the growth at 0.1 µM [18] was 102%. For the same molecule, the growth at 0.1 µM [19] was 102%, the growth at 0.1 µM [20] was 103% and the growth at 0.01 µM [21] was 89%. The growth at 0.1 µM [22] was 93%, the growth at 0.01 µM [23] was 97% and the growth at 0.01 µM [24] was 93%. For the same molecule, the CC50 [25, 33] was > 100 µM, the TGI ([25]; read-out: TGI) was 10 µM and the GI50 ([25]; read-out: pGI50 (converted)) was 0.977 µM. For the same molecule, the TGI ([25]; read-out: pTGI (converted)) was 10 µM, the CC50 [26] was > 100 µM and the TGI ([26]; read-out: TGI) was 5.85 µM. For the same molecule, the GI50 ([26]; read-out: pGI50 (converted)) was 1.45 µM, the TGI ([26]; read-out: pTGI (converted)) was 5.89 µM and the growth at 100 µM [27] was -11%. The TGI ([28]; read-out: TGI) was 3.91 µM, the GI50 ([28]; read-out: pGI50 (converted)) was 0.794 µM and the CC50 [28] was 38 µM. For the same molecule, the TGI ([28]; read-out: pTGI (converted)) was 3.89 µM, the TGI ([29]; read-out: TGI) was 7.05 µM and the GI50 ([29]; read-out: pGI50 (converted)) was 2.29 µM. The CC50 [29, 32] was 55 µM, the TGI ([29]; read-out: pTGI (converted)) was 7.08 µM and the growth at 1 µM [30] was 38%.
In the case of `C#C[C@@]1(O)[C@@H](CO)O[C@@H](n2cc(I)c3c(N)ncnc32)[C@@H]1O`, the growth at 0.1 µM [1] is reported as 87 to 91%, the growth at 0.01 µM [2] is reported as 79 to 98% and the growth at 0.1 µM [3] is reported as 26 to 40%. It also gave a growth at 0.1 µM [4] of 67 to 75%, a growth at 0.1 µM [5] of 22 to 34% and a growth at 0.1 µM [6] of 40 to 45%. For the same molecule, the growth at 1 µM [7] was 10%, the growth at 0.01 µM [8] was 87 to 98% and the GI50 ([9]; read-out: GI50) was 0.271 to 0.395 µM. For the same molecule, the CC50 [9] was > 100 µM, the TGI ([9]; read-out: TGI) was 4.31 to 9.72 µM and the growth at 10 µM [10] was 8 to 11%. For the same molecule, the growth at 0.1 µM [11] was 14 to 34%, the IC50 [31] was < 0.00128 µM and the growth at 0.01 µM [12] was 74 to 84%. For the same molecule, the growth at 0.01 µM [13] was 91 to 98%, the growth at 0.01 µM [14] was 89 to 91% and the growth at 0.01 µM [15] was 35 to 54%. The GI50 ([17]; read-out: GI50) was 0.179 to 0.243 µM, the CC50 [17, 33] was > 100 µM and the TGI ([17]; read-out: TGI) was 2.09 to 5.2 µM. It also gave a growth at 0.1 µM [18] of 61 to 76%, a growth at 0.1 µM [19] of 49 to 50% and a growth at 0.1 µM [20] of 72 to 75%. The growth at 0.01 µM [21] was 91 to 92%, the growth at 0.1 µM [22] was 35 to 41% and the growth at 0.01 µM [23] was 98%. The growth at 0.01 µM [24] was 88 to 97%, the GI50 ([25]; read-out: GI50) was 0.0142 to 0.0397 µM and the TGI ([25]; read-out: TGI) was 3.3 to 6.84 µM. The CC50 [25, 32] was > 100 µM, the CC50 [26] was > 100 µM and the growth at 100 µM [27] was -9%. The GI50 ([28]; read-out: GI50) was 0.069 to 0.138 µM, the TGI ([28]; read-out: TGI) was > 100 µM and the CC50 [28] was > 100 µM. For the same molecule, the TGI ([28]; read-out: pTGI (converted)) was > 100 µM, the GI50 ([29]; read-out: GI50) was 2.18 to 2.5 µM and the CC50 [29, 33] was > 100 µM. For the same molecule, the TGI ([29]; read-out: TGI) was 18.6 to 41.5 µM and the growth at 1 µM [30] was 12 to 17%.
